Experimental data pooled from the literature.
Target: Serine/threonine-protein kinase Sgk1 (SGK1, Homo sapiens, UniProt O00141)
One construct used (O00141 1-431): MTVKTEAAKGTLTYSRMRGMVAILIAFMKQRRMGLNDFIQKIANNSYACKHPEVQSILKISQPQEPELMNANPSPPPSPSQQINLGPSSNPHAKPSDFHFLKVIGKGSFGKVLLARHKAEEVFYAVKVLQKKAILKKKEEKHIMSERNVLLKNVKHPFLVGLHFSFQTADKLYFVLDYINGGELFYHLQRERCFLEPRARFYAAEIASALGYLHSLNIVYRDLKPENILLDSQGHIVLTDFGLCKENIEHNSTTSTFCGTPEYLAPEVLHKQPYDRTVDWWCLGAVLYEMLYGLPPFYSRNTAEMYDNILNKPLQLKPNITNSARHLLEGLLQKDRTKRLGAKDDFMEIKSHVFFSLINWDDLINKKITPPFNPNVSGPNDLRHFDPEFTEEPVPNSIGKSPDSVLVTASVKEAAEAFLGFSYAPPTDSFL

With `CCOCCn1cc(C(=O)Nc2ccc(-n3nc(-c4cccnc4)cc3C(F)(F)F)cn2)ccc1=O` the remaining binding was 83% (cell-free assay, competition with immobilised ligand; 1 µM).
`CCN(CC)CCNC(=O)c1c(C)[nH]c(/C=C2\C(=O)Nc3ccc(F)cc32)c1C` gave an inhibition of 28% (enzyme activity, inhibitor; 0.3 µM).
For `CN(C)C1CCN(CC#Cc2nn(C3CCCC3)c3nc(NCc4ccccc4)ncc23)C1` (centres unmarked), the inhibition was 9% (enzyme activity, inhibitor, FRET; 1 µM).
For `Cc1ccc(Nc2nccc(N(C)c3ccc4c(C)n(C)nc4c3)n2)cc1S(N)(=O)=O`, the inhibition was -2% (enzyme activity, inhibitor; 10 µM).
With `CC/C(=N\NC(=O)NCc1cccc(O)c1)c1ccc(O)c(C)c1O` the inhibition was 75.4% (enzyme activity, inhibitor; 0.1 µM).
The inhibition of `CN1CC(Oc2cnc(C#N)cc2-c2ccn3nc(NC(=O)C4CC4)cc3c2)C1` is reported as 3% (enzyme activity, inhibitor; 1 µM).
`Oc1cccc(-c2nc(N3CCOCC3)c3oc4ncccc4c3n2)c1` gave a remaining activity of 92% (enzyme activity, inhibitor; 10 µM).
For `CCN(CC)c1ccc(C2=NNC(=O)CC2C)cc1[N+](=O)[O-]` (centres unmarked), the remaining activity was 100% (enzyme activity, inhibitor; 10 µM).
`O=C(NCCCC1CCCCC1)c1ccc(CNC(=O)c2cnn(-c3ccccc3)c2C(F)(F)F)cc1` has a remaining binding of 100% (cell-free assay, competition with immobilised ligand; 0.1 µM).
For `CC(C)(O)[C@H]1CC[C@H](Nc2ccc3ncc(-c4cccc(C(F)(F)F)c4)n3n2)CC1`, the remaining activity was 99.4% (enzyme activity, inhibitor; 1 µM).
The remaining binding of `O=C(Nc1ccc(Oc2ccc(F)cc2)cc1)N1CCc2ncccc2[C@H]1c1ccc(F)cc1` is reported as 95% (cell-free assay, competition with immobilised ligand; 1 µM).
`FC(F)c1nc2ccccc2n1-c1nc(N2CCOCC2)nc(N2CCOCC2)n1` has a remaining activity of 98% (enzyme activity, inhibitor; 10 µM).
With `CC1=C(C#N)C(c2ccc3c(c2)c(NC(=O)c2ccccc2C)nn3C)C(C#N)=C(C)N1` the remaining binding was 89% (cell-free assay, competition with immobilised ligand; 1 µM).
`COc1cc2ncnc(Nc3ccc(Oc4ccccc4)cc3C)c2cc1OC` has an inhibition of 8% (enzyme activity, inhibitor; 1 µM).
`FC(F)(F)Oc1cccc(-c2cnc3ccc(-c4ccncc4)nn23)c1` gave an activity vs control of 103% (enzyme activity, inhibitor, radiometric; 1 µM).
`CCCOc1ccc(OC)c(F)c1C(=O)c1ccc(C(=O)N[C@@H]2CNC[C@H]2NC(=O)c2ccc3[nH]ncc3c2)cc1` has a remaining activity of 64% (enzyme activity, inhibitor; 0.1 µM).
For `COc1cc(Cl)c(C(=O)N[C@@H](CN[C@H]2CC[C@@H](N)CC2)Cc2ccc(C#N)cc2)cc1-c1ccc(CN[C@H](C)c2ccc(C)cc2)o1`, the remaining activity was 94% (enzyme activity, inhibitor; 1 µM).
`CSc1cccnc1N1CCN(Cc2nc3ccccc3[nH]2)CC1` gave a remaining binding of 82% (cell-free assay, competition with immobilised ligand; 1 µM).
The inhibition of `CNCc1ccc(-c2cc(-c3nc(-c4ccc(S(=O)(=O)C(C)C)cc4)cnc3N)on2)cc1` is reported as 0% (enzyme activity, inhibitor; 2 µM).
`Fc1cccc(-n2cnc3c(NCc4nc5c(F)c(F)ccc5[nH]4)nc(N4CCOCC4)nc32)c1` gave a binding vs control of 24% (binding, competition with immobilised ligand; 10 µM).
The remaining binding of `O=C1CCc2cc(Nc3cc(OC4CCOCC4)c([N+](=O)[O-])cc3Cl)ccc2N1` is reported as 100% (cell-free assay, competition with immobilised ligand; 1 µM).
`O=C(Nc1cnn(-c2csc(C(=O)NC3COC3)c2)c1)Nc1c(F)cccc1Cl` gave a remaining activity of 95.4% (enzyme activity, inhibitor; 5 µM).
`Nc1ncnc2n[nH]c(Nc3ccc(F)cc3)c12` gave a remaining signal of 91.5% (cell-free assay; 0.5 µM).
`CC(C)(C)C(=O)c1sc(NC2CCCCC2)nc1N` gave a remaining activity of 91% (enzyme activity, inhibitor; 10 µM).
`CC[C@H](CO)Nc1nc(NCc2ccccc2)c2ncn(C(C)C)c2n1` has a remaining signal of 120% (cell-free assay; 0.5 µM).
`CNC(=O)c1cc(Oc2ccc(NC(=O)Nc3ccc(Cl)c(C(F)(F)F)c3)cc2)ccn1` gave an inhibition of -21% (enzyme activity, inhibitor; 10 µM).
For `N#CCCc1ccc2c(c1)-c1[nH]c3ccc([N+](=O)[O-])cc3c1CC(=O)N2`, the remaining signal was 87.9% (cell-free assay; 0.5 µM).
The inhibition of `CCCS(=O)(=O)Nc1ccc(F)c(C(=O)c2c[nH]c3ncc(-c4ccc(Cl)cc4)cc23)c1F` is reported as < 10% (enzyme activity, inhibitor; 1 µM).
With `CC(C)(C)c1nc(-c2cccc(NS(=O)(=O)c3c(F)cccc3F)c2F)c(-c2ccnc(N)n2)s1` the remaining activity was 75% (enzyme activity, inhibitor, radiometric; 1 µM).
For `CC(=O)C1=C(C)N(c2cccc(C(F)(F)F)c2)C(=O)N[C@@H]1c1ccc(C#N)nc1`, the remaining binding was 100% (cell-free assay, competition with immobilised ligand; 1 µM).
`COc1cc(Nc2cnc(C#N)c(O[C@H](C)CN(C)C)n2)ncc1-c1cnn(C)c1` has a remaining activity of 79% (enzyme activity, inhibitor, radiometric; 1 µM).
`CCC(=N\O)/C(C)=C/c1ccc(F)cc1` has a remaining binding of 89% (cell-free assay, competition with immobilised ligand; 1 µM).
The remaining activity of `O=C(Nc1cnn(-c2csc(C(=O)NC3COC3)c2)c1)Nc1ccccc1Cl` is reported as 93.7% (enzyme activity, inhibitor; 5 µM).
The remaining signal of `Nc1ncnc2occ(-c3ccc(NC(=O)Nc4cc(C(F)(F)F)ccc4F)cc3)c12` is reported as 10% (cell-free assay, inhibitor; 20 µM).
With `Cc1ccc(NC(=O)c2ccc(C)c(C(F)(F)F)c2)cc1C#Cc1nn(C2CCC(O)CC2)c2ncnc(N)c12` (centres unmarked) the remaining signal was 90% (cell-free assay; 10 µM).
